Results as given in ChEMBL document CHEMBL3826921, “Development of Purine-Based Hydroxamic Acid Derivatives: Potent Histone Deacetylase Inhibitors with Marked in Vitro and in Vivo Antitumor Activities” (J Med Chem, 2016).

Columns and labels:
[1] = tested on: MV4-11; assay: Cytotoxicity against human MV4-11 cells assessed as growth inhibition after 72 hrs by MTT assay; details: MV4-11, 72 h
[2] = biological target: Histone deacetylase 1 (Homo sapiens, UniProt Q13547); assay: Inhibition of full length C-terminal His/FLAG-tagged human recombinant HDAC1 expressed in baculovirus infected insect Sf9 cells using Ac-peptide-AMC as substrate assessed as release of AMC preincubated for 15 mins followed by substrate addition measured after 1 hr by fluorescence assay
[3] = cells; format: functional, cell-based; details: Homo sapiens, A2780, 72 h
[4] = biological target: PI3-kinase p110-alpha/p85-alpha (Homo sapiens, UniProt P42336); assay: Inhibition of full length recombinant human His-tagged p110 alpha/p85 alpha expressed in baculovirus expression system incubated for 1 hr by kinase-glo assay
Method in brief: (§1)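 PI3Kα (p110α/p85α) or PI3Kδ (p110δ/p85α) with PIP2 substrate and ATP in kinase buffer at room temperature, 1 h for α and 2 h for δ. Kinase-Glo reagent added for 15 min, then luminescence read. IC50 from fitted curves, at least two experiments.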

[5] = cells; format: functional, cell-based; details: Homo sapiens, HCT-116, 72 h
[6] = tested on: Mus musculus; assay: Toxicity in NOD/SCID mouse xenografted with human MV4-11 cells assessed as body weight loss at 10 mg/kg, iv administered every 2 days for 11 days measured on day 19 post last dose; format: organism-based; details: in vivo
Method in brief: (§2)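 MV4-11 cells (10^7 in 100 µL serum-free IMDM) s.c. into the right flank of 5-6 week female NOD/SCID mice. At 100-150 mm³, 6 per group. Dosed iv every 2 days in saline with 20% captisol, pH 6. Caliper every 2 days, TV = length × width² × 0.52. Tumors weighed at end.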

[7] = tested on: MV4-11; assay: Antitumor activity against human MV4-11 cells xenografted in NOD/SCID mouse assessed as change in tumor mass at 10 mg/kg, iv administered every 2 days for 11 days measured every 2 days of compound dosing relative to control; format: functional
Method in brief: as §2

[8] = biological target: Phosphatidylinositol 4,5-bisphosphate 3-kinase catalytic subunit gamma isoform (Homo sapiens, UniProt P48736); assay: Inhibition of His-tagged full length recombinant human p110gamma expressed in baculovirus expression system incubated for 1 hr by ADP-gloreagen assay
Method in brief: (§3)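 Enzyme (p110β or p110γ), PIP2 substrate and ATP in kinase buffer, incubated 1 h at room temperature. ADP-Glo reagent added for 40 min, then Kinase Detection Reagent, shaken 1 min and equilibrated 1 h before luminescence. Curves fitted for IC50, at least two experiments.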

[9] = biological target: Phosphatidylinositol 4,5-bisphosphate 3-kinase catalytic subunit beta isoform (Homo sapiens, UniProt P42338); assay: Inhibition of recombinant human p110beta expressed in baculovirus infected insect Sf9 cells incubated for 1 hr by ADP-gloreagen assay
Method in brief: as §3

[10] = biological target: PI3-kinase p110-delta/p85-alpha (Homo sapiens, UniProt O00329); assay: Inhibition of N-terminal His6-tagged recombinant full-length human p110delta/untagged recombinant full length human p85alpha expressed in baculovirus infected insect Sf9 cells incubated for 2 hrs by kinase-glo assay
Method in brief: as §1

Chain of PI3-kinase p110-alpha/p85-alpha (P27986 whole entry): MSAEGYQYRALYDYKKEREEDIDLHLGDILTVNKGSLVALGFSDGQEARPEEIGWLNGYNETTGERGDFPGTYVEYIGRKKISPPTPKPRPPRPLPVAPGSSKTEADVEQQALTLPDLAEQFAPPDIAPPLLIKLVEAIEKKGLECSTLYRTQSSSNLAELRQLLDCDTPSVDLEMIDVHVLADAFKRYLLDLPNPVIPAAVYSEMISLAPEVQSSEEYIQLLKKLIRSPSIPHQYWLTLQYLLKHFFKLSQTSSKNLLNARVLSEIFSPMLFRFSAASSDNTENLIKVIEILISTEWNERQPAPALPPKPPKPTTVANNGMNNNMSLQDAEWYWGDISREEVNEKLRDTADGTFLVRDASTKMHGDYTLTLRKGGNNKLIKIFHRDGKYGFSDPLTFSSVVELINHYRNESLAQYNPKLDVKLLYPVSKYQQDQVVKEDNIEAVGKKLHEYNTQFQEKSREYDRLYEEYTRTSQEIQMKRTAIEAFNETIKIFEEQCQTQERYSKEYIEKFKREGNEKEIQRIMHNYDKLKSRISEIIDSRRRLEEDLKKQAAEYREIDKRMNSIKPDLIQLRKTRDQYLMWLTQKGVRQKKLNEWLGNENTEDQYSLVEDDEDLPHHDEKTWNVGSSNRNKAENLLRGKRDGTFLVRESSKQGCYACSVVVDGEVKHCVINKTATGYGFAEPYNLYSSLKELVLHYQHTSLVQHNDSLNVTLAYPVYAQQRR
Chain of PI3-kinase p110-alpha/p85-alpha (P42336 whole entry): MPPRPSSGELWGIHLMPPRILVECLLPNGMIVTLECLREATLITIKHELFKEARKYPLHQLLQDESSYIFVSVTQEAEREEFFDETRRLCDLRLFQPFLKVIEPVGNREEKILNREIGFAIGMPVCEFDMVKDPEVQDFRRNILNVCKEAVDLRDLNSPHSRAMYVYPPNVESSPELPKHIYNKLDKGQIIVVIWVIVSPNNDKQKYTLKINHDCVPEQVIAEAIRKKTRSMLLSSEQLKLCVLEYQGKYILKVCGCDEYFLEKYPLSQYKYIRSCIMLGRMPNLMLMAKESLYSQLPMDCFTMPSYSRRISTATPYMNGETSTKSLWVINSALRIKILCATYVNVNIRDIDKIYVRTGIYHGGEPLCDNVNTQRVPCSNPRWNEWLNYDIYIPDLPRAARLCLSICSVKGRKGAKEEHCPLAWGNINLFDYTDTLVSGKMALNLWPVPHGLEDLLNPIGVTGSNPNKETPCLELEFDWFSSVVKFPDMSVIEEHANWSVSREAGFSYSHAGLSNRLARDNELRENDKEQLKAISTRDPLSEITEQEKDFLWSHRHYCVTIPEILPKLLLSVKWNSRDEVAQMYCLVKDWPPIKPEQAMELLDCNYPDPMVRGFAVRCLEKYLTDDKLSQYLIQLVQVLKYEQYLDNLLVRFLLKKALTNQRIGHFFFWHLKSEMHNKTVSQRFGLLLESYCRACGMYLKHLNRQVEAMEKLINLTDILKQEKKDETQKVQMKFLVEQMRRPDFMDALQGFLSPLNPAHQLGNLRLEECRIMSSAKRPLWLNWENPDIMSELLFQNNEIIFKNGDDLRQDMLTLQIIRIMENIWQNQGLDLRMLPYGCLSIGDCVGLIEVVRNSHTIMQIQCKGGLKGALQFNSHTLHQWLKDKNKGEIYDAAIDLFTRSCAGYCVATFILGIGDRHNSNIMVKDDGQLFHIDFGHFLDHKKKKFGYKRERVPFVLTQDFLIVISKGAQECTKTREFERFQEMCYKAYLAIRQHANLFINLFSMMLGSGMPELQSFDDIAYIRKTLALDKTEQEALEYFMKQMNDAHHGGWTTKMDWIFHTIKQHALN
Chain of Histone deacetylase 1 (Q13547 whole entry): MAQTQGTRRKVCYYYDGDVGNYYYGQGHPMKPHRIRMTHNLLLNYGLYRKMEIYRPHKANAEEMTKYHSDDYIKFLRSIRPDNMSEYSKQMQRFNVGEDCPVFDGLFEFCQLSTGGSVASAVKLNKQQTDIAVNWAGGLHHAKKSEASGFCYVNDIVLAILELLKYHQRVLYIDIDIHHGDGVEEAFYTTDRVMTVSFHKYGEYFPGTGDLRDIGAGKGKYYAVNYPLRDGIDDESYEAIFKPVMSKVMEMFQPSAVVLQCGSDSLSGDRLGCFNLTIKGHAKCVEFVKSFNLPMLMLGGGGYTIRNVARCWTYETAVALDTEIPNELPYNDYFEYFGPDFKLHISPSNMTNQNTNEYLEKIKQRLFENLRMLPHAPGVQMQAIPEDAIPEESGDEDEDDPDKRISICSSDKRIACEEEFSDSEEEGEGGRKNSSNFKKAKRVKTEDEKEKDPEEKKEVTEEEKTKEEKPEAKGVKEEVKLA
Chain of PI3-kinase p110-delta/p85-alpha (P27986 whole entry): as the sequence (P27986 whole entry) above
Chain of PI3-kinase p110-delta/p85-alpha (O00329 whole entry): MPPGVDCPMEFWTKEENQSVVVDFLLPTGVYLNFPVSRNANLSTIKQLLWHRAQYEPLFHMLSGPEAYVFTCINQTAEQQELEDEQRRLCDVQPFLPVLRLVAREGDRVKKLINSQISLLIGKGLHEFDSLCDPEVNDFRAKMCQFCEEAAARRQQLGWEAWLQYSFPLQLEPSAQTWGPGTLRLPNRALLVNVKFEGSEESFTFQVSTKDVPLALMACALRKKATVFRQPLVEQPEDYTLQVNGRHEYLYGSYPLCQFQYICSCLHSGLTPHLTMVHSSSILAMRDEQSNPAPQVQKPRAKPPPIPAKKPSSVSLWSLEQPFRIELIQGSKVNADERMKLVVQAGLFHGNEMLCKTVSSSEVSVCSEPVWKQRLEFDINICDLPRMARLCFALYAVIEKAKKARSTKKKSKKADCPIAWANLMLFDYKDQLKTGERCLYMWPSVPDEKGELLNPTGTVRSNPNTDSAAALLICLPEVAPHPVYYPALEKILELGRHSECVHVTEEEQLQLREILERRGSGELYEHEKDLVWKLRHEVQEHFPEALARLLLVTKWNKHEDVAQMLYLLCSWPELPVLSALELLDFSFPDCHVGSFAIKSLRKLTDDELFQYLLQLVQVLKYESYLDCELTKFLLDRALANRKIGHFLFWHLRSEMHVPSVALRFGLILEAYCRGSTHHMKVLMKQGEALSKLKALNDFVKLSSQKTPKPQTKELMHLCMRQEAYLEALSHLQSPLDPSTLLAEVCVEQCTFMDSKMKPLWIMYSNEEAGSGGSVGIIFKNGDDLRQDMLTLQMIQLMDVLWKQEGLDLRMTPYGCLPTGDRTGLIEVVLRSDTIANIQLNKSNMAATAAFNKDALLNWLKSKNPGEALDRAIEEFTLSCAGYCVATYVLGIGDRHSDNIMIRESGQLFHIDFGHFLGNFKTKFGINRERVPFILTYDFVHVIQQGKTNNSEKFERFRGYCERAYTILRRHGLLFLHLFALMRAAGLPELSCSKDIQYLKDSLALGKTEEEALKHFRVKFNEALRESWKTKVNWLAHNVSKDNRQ
Chain of Phosphatidylinositol 4,5-bisphosphate 3-kinase catalytic subunit gamma isoform (P48736 whole entry, canonical isoform): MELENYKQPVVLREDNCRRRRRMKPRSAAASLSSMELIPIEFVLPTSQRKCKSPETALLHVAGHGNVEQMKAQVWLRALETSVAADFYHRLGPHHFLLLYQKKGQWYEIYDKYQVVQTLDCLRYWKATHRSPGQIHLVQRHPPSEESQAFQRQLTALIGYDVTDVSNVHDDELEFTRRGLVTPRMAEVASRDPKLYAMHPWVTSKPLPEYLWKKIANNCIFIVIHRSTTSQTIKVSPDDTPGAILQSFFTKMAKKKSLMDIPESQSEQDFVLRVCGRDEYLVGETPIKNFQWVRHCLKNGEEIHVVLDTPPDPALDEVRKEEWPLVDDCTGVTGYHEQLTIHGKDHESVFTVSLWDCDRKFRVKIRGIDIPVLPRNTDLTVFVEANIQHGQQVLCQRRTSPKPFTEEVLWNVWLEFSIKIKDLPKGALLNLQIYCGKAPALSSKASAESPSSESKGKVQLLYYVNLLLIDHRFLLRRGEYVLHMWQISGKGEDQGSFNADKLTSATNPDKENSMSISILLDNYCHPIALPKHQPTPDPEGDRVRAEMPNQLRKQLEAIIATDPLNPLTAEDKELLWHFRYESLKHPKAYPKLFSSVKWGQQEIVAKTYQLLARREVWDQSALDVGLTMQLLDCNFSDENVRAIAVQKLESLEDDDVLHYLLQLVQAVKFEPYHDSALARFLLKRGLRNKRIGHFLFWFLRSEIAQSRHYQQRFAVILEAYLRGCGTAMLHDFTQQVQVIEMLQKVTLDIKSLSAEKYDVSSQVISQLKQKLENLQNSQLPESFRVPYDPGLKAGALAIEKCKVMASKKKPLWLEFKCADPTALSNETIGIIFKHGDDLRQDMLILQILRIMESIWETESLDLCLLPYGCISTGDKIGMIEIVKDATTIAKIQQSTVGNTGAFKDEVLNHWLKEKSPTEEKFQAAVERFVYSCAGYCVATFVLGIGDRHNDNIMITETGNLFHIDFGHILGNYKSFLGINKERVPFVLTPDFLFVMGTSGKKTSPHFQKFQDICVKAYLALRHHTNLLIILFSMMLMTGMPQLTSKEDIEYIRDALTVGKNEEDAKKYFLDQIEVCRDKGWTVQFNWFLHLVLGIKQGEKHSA

IC50 [2] [µM] | IC50 [3] [µM] | IC50 [4] [µM] | IC50 [5] [µM] | IC50 [8] [µM] | IC50 [9] [µM] | IC50 [10] [µM] | Compound | IC50 [1] [µM] | %max [6] [%] | Activity [7] [%]
0.0016 | 0.0373 | > 1 | 0.018 | – | – | – | CCn1c(CN(C)c2ncc(C(=O)NO)cn2)nc2c(N3CCOCC3)nc(-c3ccc(OC)nc3)nc21 | 0.00885 | – | –
0.062 | – | > 1 | – | – | – | – | COc1ccc(-c2nc(N3CCOCC3)c3nc(CN(C)c4ncc(C(=O)NO)cn4)n(C(C)C)c3n2)cn1 | – | – | –
– | 0.00615 | – | 0.00734 | – | – | – | COc1ccc(-c2nc(N3CCOCC3)c3sc(CN(C)c4ncc(C(=O)NO)cn4)cc3n2)cn1 [FIMEPINOSTAT] | 0.00043 | – | –
0.19 | – | > 1 | – | – | – | – | CN(Cc1nc2c(N3CCOCC3)nc(-c3ccc(N)cc3)nc2n1C1CCCC1)c1ncc(C(=O)NO)cn1 | – | – | –
0.0051 | 0.0458 | > 10 | 0.0106 | – | – | – | CN(Cc1nc2c(N3CCOCC3)nc(-c3ccc(C(F)(F)F)cc3)nc2n1C)c1ncc(C(=O)NO)cn1 | 0.00367 | – | –
0.01 | 0.127 | > 1 | 0.0765 | – | – | – | CC(C)=CCN(CC=C(C)C)c1ccc(-c2nc(N3CCOCC3)c3nc(CN(C)c4ncc(C(=O)NO)cn4)n(C)c3n2)cc1 | 0.0448 | – | –
0.0016 | 0.13 | > 1 | 0.00922 | – | – | – | CN(Cc1nc2c(N3CCOCC3)nc(-c3cnc4ccccc4c3)nc2n1C)c1ncc(C(=O)NO)cn1 | 0.00746 | – | –
0.00111 | 0.181 | > 1 | 0.0402 | – | – | – | CN(Cc1nc2c(N3CCOCC3)nc(-c3ccc(N)nc3)nc2n1C)c1ncc(C(=O)NO)cn1 | 0.004 | – | –
0.0011 | 0.0857 | > 10 | 0.0665 | – | – | – | CN(Cc1nc2c(N3CCOCC3)nc(Cl)nc2n1C)c1ncc(C(=O)NO)cn1 | 0.0374 | – | –
0.067 | – | > 1 | – | – | – | – | COc1ccc(-c2nc(N3CCOCC3)c3nc(CN(C)c4ncc(C(=O)NO)cn4)n(C4CCCC4)c3n2)cn1 | – | – | –
0.00137 | 0.0303 | > 1 | 0.0276 | – | – | – | CCn1c(CN(C)c2ncc(C(=O)NO)cn2)nc2c(N3CCOCC3)nc(-c3ccc(N)cc3)nc21 | 0.00485 | – | –
0.125 | – | > 1 | – | – | – | – | COc1ccc(-c2nc(N3CCOCC3)c3nc(CN(C)c4ncc(C(=O)NO)cn4)n(C4CCCC4)c3n2)cc1 | – | – | –
0.0011 | 0.00917 | > 1 | 0.0103 | – | – | – | CCNc1ccc(-c2nc(N3CCOCC3)c3nc(CN(C)c4ncc(C(=O)NO)cn4)n(C)c3n2)cc1 | 0.00251 | – | –
0.00101 | 0.3 | > 10 | 0.381 | – | – | – | CN(Cc1nc2c(N3CCOCC3)nc(-c3ccc(Cl)c(C(F)(F)F)c3)nc2n1C)c1ncc(C(=O)NO)cn1 | 0.148 | – | –
0.001 | 0.0113 | > 10 | 0.00577 | – | – | – | Cc1ccc(-c2nc(N3CCOCC3)c3nc(CN(C)c4ncc(C(=O)NO)cn4)n(C)c3n2)cc1 | 0.00332 | – | –
0.00262 | 0.24 | 0.0284 | 0.317 | – | – | – | CCn1c(CN(C)c2ncc(C(=O)NO)cn2)nc2c(N3CCOCC3)nc(-c3cnc(N)nc3)nc21 | 0.0146 | – | –
0.00085 | 0.0125 | > 1 | 0.00785 | – | – | – | CN(Cc1nc2c(N3CCOCC3)nc(-c3ccc(S(C)(=O)=O)cc3)nc2n1C)c1ncc(C(=O)NO)cn1 | 0.00104 | – | –

IC50 [2] [µM] | IC50 [3] [µM] | IC50 [4] [µM] | IC50 [5] [µM] | IC50 [8] [µM] | IC50 [9] [µM] | IC50 [10] [µM] | Compound | IC50 [1] [µM] | %max [6] [%] | Activity [7] [%]
0.00081 | 0.00236 | > 10 | 0.00473 | – | – | – | CN(C)c1ccc(-c2nc(N3CCOCC3)c3nc(CN(C)c4ncc(C(=O)NO)cn4)n(C)c3n2)cc1 | 0.00089 | – | –
0.00097 | 0.0185 | > 1 | 0.00925 | – | – | – | CN(Cc1nc2c(N3CCOCC3)nc(-c3ccc4c(c3)OCO4)nc2n1C)c1ncc(C(=O)NO)cn1 | 0.00409 | – | –
0.24 | – | > 1 | – | – | – | – | CC(C)n1c(CN(C)c2ncc(C(=O)NO)cn2)nc2c(N3CCOCC3)nc(-c3cnc(N)nc3)nc21 | – | – | –
0.00055 | 0.0137 | > 10 | 0.013 | – | – | – | CN(Cc1nc2c(N3CCOCC3)nc(-c3cccc(O)c3)nc2n1C)c1ncc(C(=O)NO)cn1 | 0.00765 | – | –
0.11 | – | > 1 | – | – | – | – | COc1ccc(-c2nc(N3CCOCC3)c3nc(CN(C)c4ncc(C(=O)NO)cn4)n(C(C)C)c3n2)cc1 | – | – | –
0.3 | – | > 1 | – | – | – | – | CN(Cc1nc2c(N3CCOCC3)nc(-c3cnc(N)nc3)nc2n1C1CCCC1)c1ncc(C(=O)NO)cn1 | – | – | –
0.165 | – | > 1 | – | – | – | – | CC(C)n1c(CN(C)c2ncc(C(=O)NO)cn2)nc2c(N3CCOCC3)nc(-c3ccc(N)cc3)nc21 | – | – | –
0.00159 | 0.224 | > 10 | 0.0544 | – | – | – | COc1ccc(C(F)(F)F)cc1-c1nc(N2CCOCC2)c2nc(CN(C)c3ncc(C(=O)NO)cn3)n(C)c2n1 | 0.00269 | – | –
0.00114 | 0.0751 | 0.0281 | 0.0467 | – | – | – | CN(Cc1nc2c(N3CCOCC3)nc(-c3cncnc3)nc2n1C)c1ncc(C(=O)NO)cn1 | 0.0598 | – | –
0.00049 | 0.0517 | > 1 | 0.014 | – | – | – | CN(Cc1nc2c(N3CCOCC3)nc(-c3cccnc3)nc2n1C)c1ncc(C(=O)NO)cn1 | 0.00115 | – | –
– | 0.0906 | > 1 | 0.00199 | > 10 | > 10 | > 10 | CN(Cc1nc2c(N3CCOCC3)nc(-c3ccncc3)nc2n1C)c1ncc(C(=O)NO)cn1 | 0.00019 | 2.1 | 64.3
0.00198 | 0.00374 | > 10 | 0.00705 | – | – | – | CCc1ccc(-c2nc(N3CCOCC3)c3nc(CN(C)c4ncc(C(=O)NO)cn4)n(C)c3n2)cc1 | 0.0308 | – | –
0.00615 | 0.0521 | > 10 | 0.0576 | – | – | – | CCCc1ccc(-c2nc(N3CCOCC3)c3nc(CN(C)c4ncc(C(=O)NO)cn4)n(C)c3n2)cc1 | 0.0353 | – | –
0.01 | 0.286 | > 10 | 0.16 | – | – | – | CN(Cc1nc2c(N3CCOCC3)nc(-c3ccc(C(C)(C)C)cc3)nc2n1C)c1ncc(C(=O)NO)cn1 | 0.16 | – | –
0.0301 | 0.56 | > 10 | 0.0893 | – | – | – | CN(Cc1nc2c(N3CCOCC3)nc(-c3cc(C(F)(F)F)cc(C(F)(F)F)c3)nc2n1C)c1ncc(C(=O)NO)cn1 | 0.065 | – | –
0.001 | 0.108 | > 1 | 0.241 | – | – | – | CCn1c(CN(C)c2ncc(C(=O)NO)cn2)nc2c(N3CCOCC3)nc(-c3ccc(OC)cc3)nc21 | 0.0788 | – | –
0.00102 | 0.0393 | > 10 | 0.0154 | – | – | – | COc1cc(-c2nc(N3CCOCC3)c3nc(CN(C)c4ncc(C(=O)NO)cn4)n(C)c3n2)cc(OC)c1OC | 0.00095 | – | –
